Measurements as given in ChEMBL document CHEMBL1138747, “Synthesis and structure--activity relationship in a class of indolebutylpiperazines as dual 5-HT(1A) receptor agonists and serotonin reuptake inhibitors” (J Med Chem, 2004).

Assays:
[1] = target: 5-hydroxytryptamine receptor 1B (Rattus norvegicus, UniProt P28564); experiment: Inhibition of rat hydroxytryptamine 1B receptor
[2] = target: T1, 5-hydroxytryptamine receptor 2C (Rattus norvegicus, UniProt P08909); experiment: Inhibition of rat hydroxytryptamine 2C receptor
T1 sequence (P08909 whole entry): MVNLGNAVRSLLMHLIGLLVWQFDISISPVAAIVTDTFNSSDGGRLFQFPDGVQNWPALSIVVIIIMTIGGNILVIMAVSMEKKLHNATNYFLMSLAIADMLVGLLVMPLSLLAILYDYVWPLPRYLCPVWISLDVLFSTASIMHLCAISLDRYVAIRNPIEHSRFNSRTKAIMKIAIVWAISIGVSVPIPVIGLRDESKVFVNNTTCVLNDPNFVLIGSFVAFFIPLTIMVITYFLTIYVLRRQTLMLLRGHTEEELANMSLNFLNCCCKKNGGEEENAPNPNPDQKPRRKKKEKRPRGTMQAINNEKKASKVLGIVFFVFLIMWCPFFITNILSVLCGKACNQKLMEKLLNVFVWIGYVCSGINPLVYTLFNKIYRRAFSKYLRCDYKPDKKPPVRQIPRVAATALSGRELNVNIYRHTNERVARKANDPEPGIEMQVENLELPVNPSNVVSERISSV

[3] = tested on: Rattus norvegicus; experiment: Dose required to inhibit ultrasonic vocalisation on subcutaneous administered; format: functional; conditions: sc, read-out: ID50 (the source's name)
How it was run: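 Rat ultrasonic vocalization test. In a priming session, up to 10 grid-floor shocks were given (1.8 mA, 0.3 s, 20 s apart). Rats not vocalizing on three consecutive trials were excluded. Next day, rats were tested 2 h after dosing: five shocks, then vocalization duration recorded over 3 min. ID50 (dose for half-maximal inhibition) came from dose–response curves.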

Chain of 5-hydroxytryptamine receptor 1B (P28564 whole entry): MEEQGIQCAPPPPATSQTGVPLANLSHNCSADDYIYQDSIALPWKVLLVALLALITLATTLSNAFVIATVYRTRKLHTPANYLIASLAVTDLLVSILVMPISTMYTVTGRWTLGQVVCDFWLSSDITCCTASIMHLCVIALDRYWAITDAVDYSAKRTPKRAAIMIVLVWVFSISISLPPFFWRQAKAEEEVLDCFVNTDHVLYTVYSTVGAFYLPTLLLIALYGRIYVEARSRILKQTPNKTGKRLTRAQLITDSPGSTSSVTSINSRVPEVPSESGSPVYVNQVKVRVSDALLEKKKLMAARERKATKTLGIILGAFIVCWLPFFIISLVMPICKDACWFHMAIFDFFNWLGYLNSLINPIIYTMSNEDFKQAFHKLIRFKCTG

IC50 [1]: 5 µM | IC50 [2]: 2 µM
Compound: N#Cc1ccc2[nH]cc(CCCCN3CCN(c4ccc5oc(C(N)=O)cc5c4)CC3)c2c1 [VILAZODONE]
ED50 [3]: 4 mg/kg
